Results taken from ChEMBL document CHEMBL1944580, “Synthesis of novel sulfonamide-1,2,4-triazoles, 1,3,4-thiadiazoles and 1,3,4-oxadiazoles, as potential antibacterial and antifungal agents. Biological evaluation and conformational analysis studies” (2012).
≈ marks a conversion by molar mass, not a printed value.

Assays:
[1] = test system: Staphylococcus aureus; experiment: Antibacterial activity against Staphylococcus aureus ATCC 6538 after 24 hrs by micro dilution method; assay type: functional; details: ATCC 6538, 24 h
In short: (§1)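 Microdilution MIC in 96-well plates. Bacterial suspensions adjusted in sterile saline to 1.0 × 10^5 CFU/ml, giving 1.0 × 10^4 cfu per well in LB broth. Compounds tested at up to 1 mg/ml. Plates incubated 24 h. MIC taken as the lowest concentration with no visible growth under a binocular microscope. OD at 655 nm was also read against a blank and the positive control. Streptomycin and ampicillin were the positive controls.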

[2] = test system: Bacillus cereus; experiment: Antibacterial activity against Bacillus cereus clinical isolate after 24 hrs by micro dilution method; assay type: functional; in short: as §1
[3] = test system: Micrococcus flavus; experiment: Antibacterial activity against Micrococcus flavus ATCC 10240 after 24 hrs by micro dilution method; assay type: functional; details: ATCC 10240, 24 h; in short: as §1
[4] = test system: Listeria monocytogenes; experiment: Antibacterial activity against Listeria monocytogenes NCTC 7973 after 24 hrs by micro dilution method; assay type: functional; details: NCTC 7973, 24 h; in short: as §1
[5] = test system: Pseudomonas aeruginosa; experiment: Antibacterial activity against Pseudomonas aeruginosa ATCC 27853 after 24 hrs by micro dilution method; assay type: functional; details: ATCC 27853, 24 h; in short: as §1
[6] = test system: Enterobacter cloacae; experiment: Antibacterial activity against Enterobacter cloacae human isolate after 24 hrs by micro dilution method; assay type: functional; in short: as §1
[7] = test system: Salmonella typhimurium; experiment: Antibacterial activity against Salmonella Typhimurium ATCC 13311 after 24 hrs by micro dilution method; assay type: functional, Salmonella enterica subsp. enterica serovar Typhimurium; details: Salmonella enterica, ATCC 13311, 24 h; in short: as §1
[8] = test system: Escherichia coli; experiment: Antibacterial activity against Escherichia coli ATCC 35210 after 24 hrs by micro dilution method; assay type: functional; details: ATCC 35210, 24 h; in short: as §1
[9] = test system: Staphylococcus aureus; experiment: Antibacterial activity against Staphylococcus aureus ATCC 6538 treated for 24 hrs followed by sub-cultivated for 72 hrs by micro dilution method; assay type: functional
In short: (§2)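 2 µl from each well was serially subcultured into 100 µl fresh broth per well and incubated a further 72 h. MBC is the lowest concentration with no visible growth, taken as 99.5% killing of the original inoculum. Streptomycin and ampicillin were the positive controls.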

[10] = test system: Bacillus cereus; experiment: Antibacterial activity against Bacillus cereus clinical isolate treated for 24 hrs followed by sub-cultivated for 72 hrs by micro dilution method; assay type: functional; in short: as §2
[11] = test system: Micrococcus flavus; experiment: Antibacterial activity against Micrococcus flavus ATCC 10240 treated for 24 hrs followed by sub-cultivated for 72 hrs by micro dilution method; assay type: functional; in short: as §2
[12] = test system: Listeria monocytogenes; experiment: Antibacterial activity against Listeria monocytogenes NCTC 7973 treated for 24 hrs followed by sub-cultivated for 72 hrs by micro dilution method; assay type: functional; in short: as §2
[13] = test system: Pseudomonas aeruginosa; experiment: Antibacterial activity against Pseudomonas aeruginosa ATCC 27853 treated for 24 hrs followed by sub-cultivated for 72 hrs by micro dilution method; assay type: functional; in short: as §2
[14] = test system: Enterobacter cloacae; experiment: Antibacterial activity against Enterobacter cloacae human isolate treated for 24 hrs followed by sub-cultivated for 72 hrs by micro dilution method; assay type: functional; in short: as §2
[15] = test system: Salmonella typhimurium; experiment: Antibacterial activity against Salmonella Typhimurium ATCC 13311 treated for 24 hrs followed by sub-cultivated for 72 hrs by micro dilution method; assay type: functional, Salmonella enterica subsp. enterica serovar Typhimurium; details: Salmonella enterica; in short: as §2
[16] = test system: Escherichia coli; experiment: Antibacterial activity against Escherichia coli ATCC 35210 treated for 24 hrs followed by sub-cultivated for 72 hrs by micro dilution method; assay type: functional; in short: as §2
[17] = test system: Talaromyces funiculosus; experiment: Antifungal activity against Penicillium funiculosum ATCC 36839 after 72 hrs by serial dilution method; assay type: functional; details: ATCC 36839, 72 h
In short: (§3)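 Modified microdilution MIC. Spores were washed from malt agar cultures with sterile 0.85% saline containing 0.1% Tween 80 and adjusted to about 1.0 × 10^5 per 100 µl well in malt broth. Compounds were dissolved in DMSO (1 mg/ml). Plates incubated 72 h at 28 °C. MIC is the lowest concentration with no visible growth under a binocular microscope. Bifonazole and ketoconazole were the references.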

[18] = test system: Penicillium ochrochloron; experiment: Antifungal activity against Penicillium ochrochloron ATCC 9112 after 72 hrs by serial dilution method; assay type: functional; details: ATCC 9112, 72 h; in short: as §3
[19] = test system: Trichoderma viride; experiment: Antifungal activity against Trichoderma viride IAM 5061 after 72 hrs by serial dilution method; assay type: functional; details: IAM 5061, 72 h; in short: as §3
[20] = test system: Aspergillus fumigatus; experiment: Antifungal activity against Aspergillus fumigatus human isolate after 72 hrs by serial dilution method; assay type: functional; in short: as §3
[21] = test system: Aspergillus niger; experiment: Antifungal activity against Aspergillus niger ATCC 6275 after 72 hrs by serial dilution method; assay type: functional; details: ATCC 6275, 72 h; in short: as §3
[22] = test system: Aspergillus flavus; experiment: Antifungal activity against Aspergillus flavus ATCC 9643 after 72 hrs by serial dilution method; assay type: functional; details: ATCC 9643, 72 h; in short: as §3
[23] = test system: Aspergillus versicolor; experiment: Antifungal activity against Aspergillus versicolor ATCC 11730 after 72 hrs by serial dilution method; assay type: functional; details: ATCC 11730, 72 h; in short: as §3
[24] = test system: Fulvia fulva; experiment: Antifungal activity against Fulvia fulva after 72 hrs by serial dilution method; assay type: functional; in short: as §3
[25] = test system: Talaromyces funiculosus; experiment: Antifungal activity against Penicillium funiculosum ATCC 36839 treated for 72 hrs followed by sub-cultivated for 5 days by serial dilution method; assay type: functional
In short: (§4)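 MFC obtained after the 72 h, 28 °C malt-broth microdilution (spore inoculum about 1.0 × 10^5 per well, compounds from 1 mg/ml DMSO). 2 µl was serially subcultured into 100 µl broth per well and incubated a further 5 days at 28 °C. MFC is the lowest concentration with no visible growth, taken as 99.5% killing of the original inoculum.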

[26] = test system: Penicillium ochrochloron; experiment: Antifungal activity against Penicillium ochrochloron ATCC 9112 treated for 72 hrs followed by sub-cultivated for 5 days by serial dilution method; assay type: functional; in short: as §4
[27] = test system: Trichoderma viride; experiment: Antifungal activity against Trichoderma viride IAM 5061 treated for 72 hrs followed by sub-cultivated for 5 days by serial dilution method; assay type: functional; in short: as §4
[28] = test system: Aspergillus fumigatus; experiment: Antifungal activity against Aspergillus fumigatus human isolate treated for 72 hrs followed by sub-cultivated for 5 days by serial dilution method; assay type: functional; in short: as §4
[29] = test system: Aspergillus niger; experiment: Antifungal activity against Aspergillus niger ATCC 6275 treated for 72 hrs followed by sub-cultivated for 5 days by serial dilution method; assay type: functional; in short: as §4
[30] = test system: Aspergillus flavus; experiment: Antifungal activity against Aspergillus flavus ATCC 9643 treated for 72 hrs followed by sub-cultivated for 5 days by serial dilution method; assay type: functional; in short: as §4
[31] = test system: Aspergillus versicolor; experiment: Antifungal activity against Aspergillus versicolor ATCC 11730 treated for 72 hrs followed by sub-cultivated for 5 days by serial dilution method; assay type: functional; in short: as §4
[32] = test system: Fulvia fulva; experiment: Antifungal activity against Fulvia fulva treated for 72 hrs followed by sub-cultivated for 5 days by serial dilution method; assay type: functional; in short: as §4

Row | MIC [1] | MIC [2] | MIC [3] | MIC [4] | MIC [5] | MIC [6] | MIC [7] | MIC [8] | MIC [17] | MIC [18] | MIC [19] | MIC [20] | SMILES | MBC [9] | MBC [10] | MBC [11] | MBC [12] | MBC [13] | MBC [14] | MBC [15] | MBC [16] | further results
1 | 500 µM (≈ 200 µg/mL) | 250 µM (≈ 100 µg/mL) | 250 µM (≈ 100 µg/mL) | 500 µM (≈ 200 µg/mL) | 500 µM (≈ 200 µg/mL) | 500 µM (≈ 200 µg/mL) | 250 µM (≈ 100 µg/mL) | 250 µM (≈ 100 µg/mL) | 130 µM (≈ 52.1 µg/mL) | 130 µM (≈ 52.1 µg/mL) | 60 µM (≈ 24 µg/mL) | 130 µM (≈ 52.1 µg/mL) | CCCNc1nnc(Cc2cc(OC)c(OC)cc2S(=O)(=O)N(C)C)s1 | 500 µM (≈ 200 µg/mL) | 500 µM (≈ 200 µg/mL) | 500 µM (≈ 200 µg/mL) | 500 µM (≈ 200 µg/mL) | 500 µM (≈ 200 µg/mL) | 500 µM (≈ 200 µg/mL) | 500 µM (≈ 200 µg/mL) | 250 µM (≈ 100 µg/mL) | MIC [21]: 60 µM (≈ 24 µg/mL); MIC [22]: 130 µM (≈ 52.1 µg/mL); MIC [23]: 250 µM (≈ 100 µg/mL); MIC [24]: 60 µM (≈ 24 µg/mL); MFC [25]: 250 µM (≈ 100 µg/mL); MFC [26]: 250 µM (≈ 100 µg/mL); MFC [27]: 130 µM (≈ 52.1 µg/mL); MFC [28]: 250 µM (≈ 100 µg/mL); MFC [29]: 130 µM (≈ 52.1 µg/mL); MFC [30]: 250 µM (≈ 100 µg/mL); MFC [31]: 500 µM (≈ 200 µg/mL); MFC [32]: 130 µM (≈ 52.1 µg/mL)
2 | 380 µM (≈ 152 µg/mL) | 250 µM (≈ 100 µg/mL) | 380 µM (≈ 152 µg/mL) | 380 µM (≈ 152 µg/mL) | 250 µM (≈ 100 µg/mL) | 460 µM (≈ 184 µg/mL) | 250 µM (≈ 100 µg/mL) | 380 µM (≈ 152 µg/mL) | 250 µM (≈ 100 µg/mL) | 500 µM (≈ 200 µg/mL) | 130 µM (≈ 52.1 µg/mL) | 130 µM (≈ 52.1 µg/mL) | COc1cc(Cc2nnc(NC(C)C)s2)c(S(=O)(=O)N(C)C)cc1OC | 460 µM (≈ 184 µg/mL) | 500 µM (≈ 200 µg/mL) | 380 µM (≈ 152 µg/mL) | 460 µM (≈ 184 µg/mL) | 380 µM (≈ 152 µg/mL) | 460 µM (≈ 184 µg/mL) | 500 µM (≈ 200 µg/mL) | 460 µM (≈ 184 µg/mL) | MIC [21]: 250 µM (≈ 100 µg/mL); MIC [22]: 250 µM (≈ 100 µg/mL); MIC [23]: 250 µM (≈ 100 µg/mL); MIC [24]: 130 µM (≈ 52.1 µg/mL); MFC [25]: 500 µM (≈ 200 µg/mL); MFC [26]: 750 µM (≈ 300 µg/mL); MFC [27]: 250 µM (≈ 100 µg/mL); MFC [28]: 250 µM (≈ 100 µg/mL); MFC [29]: 750 µM (≈ 300 µg/mL); MFC [30]: 750 µM (≈ 300 µg/mL); MFC [31]: 750 µM (≈ 300 µg/mL); MFC [32]: 250 µM (≈ 100 µg/mL)
